Each structure is given as a SMILES string. The source made the active and inactive calls. The rule behind the calls is not given here.

Drawing on ChEMBL document CHEMBL5625195, “Identification of novel tetrahydroquinoxaline derived phenyl ureas as modulators of the hepatitis B virus nucleocapsid assembly” (Eur J Med Chem, 2023), this text covers Activity, EC50 and CC50 for 5 compounds.

Data set [1] concerns Hepatitis B virus. Kind of data set: Antiviral activity against HBV infected in AML12HBV10 cells assessed as reduction in encapsidated pgRNA at 5 uM after 2 days by Northern blot hybridization. The data set is classed as functional, organism-based. The settings on record: time 2.0 day. The procedure, abridged:
(§1)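 AML12HBV10 cells were induced by tetracycline withdrawal for 24 h, then mock (DMSO) or compound treated for 48 h, with tetracycline-maintained cells as negative control. Encapsidated pgRNA was detected by Northern blot hybridization, using ribosomal RNA as loading control.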

Data set [2] concerns Hepatitis B virus. Kind of data set: Antiviral activity against HBV infected in AML12HBV10 cells assessed as reduction in viral DNA replication at 5 uM after 2 days by Northern blot hybridization. It counts as functional, organism-based. The settings on record: time 2.0 day. The procedure, abridged:
(§2)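 AML12HBV10 cells in 24-well plates were kept with or without tetracycline for 24 h. Tet-maintained cells served as the no-pgRNA negative control. Cells were then mock (DMSO) or compound treated for 48 h. Total viral RNA and encapsidated pgRNA were read by Northern blot with rRNA as loading control. Core protein was read by Western blot (C-terminal 14-residue antibody, β-actin control), capsids by native particle gel assay, and replication intermediates by Southern blot.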

Data set [3] deals with Hepatitis B virus. Kind of data set: Antiviral activity against HBV infected in AML12HBV10 cells assessed as change in total viral RNA at 1 uM after 2 days by Northern blot hybridization. It counts as functional, organism-based. The settings on record: time 2.0 day. In outline:
as §2

The test system of data set [4] is Hepatitis B virus. Kind of data set: Antiviral activity against HBV infected in AML12HBV10 cells assessed as change in capsids at 1 uM after 2 days by Northern blot hybridization. The data set is classed as functional, organism-based. The note with it: time 2.0 day. In outline:
(§3)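 AML12HBV10 cells (mouse hepatocyte line carrying tetracycline-inducible, envelope-deficient HBV genome) in 24-well plates. Tetracycline was removed for 24 h before treatment; tetracycline-maintained cells served as negative control. Cells were mock (DMSO) or compound treated for a further 48 h. Intracellular capsids and core-associated DNA were resolved by native agarose gel particle assay.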

In data set [5] the test system is Hepatitis B virus. Kind of data set: Antiviral activity against HBV infected in AML12HBV10 cells assessed as change in capsid associated viral DNA at 1 uM after 2 days by Northern blot hybridization. The data set is classed as functional, organism-based. The settings on record: time 2.0 day. The procedure, abridged: as §3
Data set [6] relates to Hepatitis B virus. Kind of data set: Antiviral activity against HBV infected in AML12HBV10 cells assessed as change in core protein at 1 uM after 2 days by Northern blot hybridization. It counts as functional, organism-based. The settings on record: time 2.0 day. In outline: as §2
Data set [7] deals with Hepatitis B virus. The data set can be described thus: Antiviral activity against HBV infected in AML12HBV10 cells assessed as change in encapsidated pgRNA at 1 uM after 2 days by Northern blot hybridization. It counts as functional, organism-based. The settings on record: time 2.0 day. In outline: as §1
For data set [8], the system named is Hepatitis B virus. Kind of data set: Antiviral activity against HBV infected in AML12HBV10 cells assessed as change in DNA replication intermediates at 1 uM after 2 days by Northern blot hybridization. It counts as functional, organism-based. The note with it: time 2.0 day. The procedure, abridged: as §2
Data set [9] relates to Hepatitis B virus. Kind of data set: Antiviral activity against HBV infected in AML12HBV10 cells assessed as reduction in encapsidated pgRNA at 2 uM after 2 days by Northern blot hybridization. The data set is classed as functional, organism-based. The settings on record: time 2.0 day. In outline: as §1
For data set [10], the system named is Hepatitis B virus. Kind of data set: Antiviral activity against HBV infected in AML12HBV10 cells assessed as accumulation of capsid at 5 uM after 2 days by Northern blot hybridization. It counts as functional, organism-based. The note with it: time 2.0 day. In outline: as §3
Data set [11] deals with Hepatitis B virus. The data set can be described thus: Antiviral activity against HBV infected in AML12HBV10 cells assessed as decrease in capsid assembly at 2 uM after 2 days by Northern blot hybridization. The data set is classed as functional, organism-based. The settings on record: time 2.0 day. In outline:
as §3

Data set [12] relates to Hepatitis B virus. Kind of data set: Antiviral activity against HBV infected in AML12HBV10 cells assessed as reduction in viral DNA replication at 2 uM after 2 days by Northern blot hybridization. It counts as functional, organism-based. The settings on record: time 2.0 day. In outline: as §2
For data set [13], the system named is Hepatitis B virus. Kind of data set: Antiviral activity against HBV infected in AML12HBV10 cells assessed as reduction viral replication incubated for 48 hrs. The data set is classed as functional, organism-based. The note with it: AML12HBV10, 48 h. In outline:
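AML12HBV10 cells were seeded at 2 x 10^4 per well without tetracycline. After one day, 2-fold serial dilutions (10 μM to 0.08 μM) were applied for 48 h. Lysates were denatured, neutralized and dot-blotted, then hybridized with a 32P-labelled riboprobe specific for HBV minus-strand DNA and read by phosphorimager. EC50 was the concentration reducing HBV DNA by 50%.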

The test system of data set [14] is Hepatitis B virus. Kind of data set: Antiviral activity against HBV infected in AML12HBV10 cells assessed as change in core protein at 1 to 5 uM after 2 days by Northern blot hybridization. The settings on record: dose 1-5 µM, time 2.0 day. The data set is classed as functional, organism-based. In outline: as §2
The subject of a further data set is AML12. Kind of data set: (§4) Cytotoxicity against mouse AML12 cells assessed as reduction in cell viability incubated for 48 hrs by MTT assay. The note with it: aml12, 48 h. The data set is classed as toxicity, cell-based. The procedure, abridged:
(§5)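 Stable AML12HBV10 hepatocytes (AML12-derived), cultured without tetracycline, were exposed to 2-fold serial dilutions (50 μM to 1.56 μM) for 48 h. Viability was inspected microscopically and quantified by MTT. CC50 was the concentration lowering viability by 50%.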
For orientation: Tetrazolium assays rely on reduction of a dye to a coloured formazan, in cell work by metabolically active cells.

Data set [15] has as its system Hepatitis B virus. Kind of data set: Antiviral activity against HBV infected in AML12HBV10 cells assessed as change in total viral RNA at 1 to 5 uM after 2 days by Northern blot hybridization. The settings on record: dose 1-5 µM, time 2.0 day. It counts as functional, organism-based. The procedure, abridged:
as §2

Data set [16] has as its system Hepatitis B virus. Kind of data set: Antiviral activity against HBV infected in AML12HBV10 cells assessed as decrease in capsid assembly at 1 to 5 uM after 2 days by Northern blot hybridization. It counts as functional, organism-based. The settings on record: dose 1-5 µM, time 2.0 day. The procedure, abridged:
as §3

Data set [17] relates to Hepatitis B virus. Kind of data set: Antiviral activity against HBV infected in AML12HBV10 cells assessed as decrease in viral DNA replication at 1 to 5 uM after 2 days by Northern blot hybridization. It counts as functional, organism-based. The settings on record: dose 1-5 µM, time 2.0 day. In outline: as §2
Data set [18] relates to Hepatitis B virus. The data set can be described thus: Antiviral activity against HBV infected in AML12HBV10 cells assessed as decrease in encapsidated pgRNA at 1 to 5 uM after 2 days by Northern blot hybridization. It counts as functional, organism-based. The settings on record: dose 1-5 µM, time 2.0 day. The procedure, abridged:
as §1

Data set [19] is described as follows: as §4. It counts as toxicity, cell-based. The settings on record: AML12 cells. The procedure, abridged: as §5

With `CCC(C)NS(=O)(=O)c1ccc(F)c(C(=O)Nc2ccc(F)c(F)c2)c1` (stereo unspecified), the outcome with Hepatitis B virus [1] and in the data set on Hepatitis B virus [2] was Active.

For the compound `C=C1[C@H](CO)[C@@H](O)C[C@@H]1n1cnc2c(=O)[nH]c(N)nc21`, the outcome with Hepatitis B virus [3], in the data set with Hepatitis B virus [4], in the data set on Hepatitis B virus [6] and with Hepatitis B virus [7] was inactive. Moreover, the outcome in the data set on Hepatitis B virus [5] and in the data set with Hepatitis B virus [8] was Active.

With `COC(=O)C1=C(C)NC(c2ncc(F)cc2F)=N[C@H]1c1ccc(F)cc1Cl`, the outcome in the data set with Hepatitis B virus [9], in the data set on Hepatitis B virus [10], with Hepatitis B virus [11] and in the data set with Hepatitis B virus [12] was Active.

A word on the EC50: it is the midpoint of the concentration-response curve. Usually CC50 stands for the concentration giving 50% cytotoxicity. As for `O=C(Nc1ccc(F)c(Cl)c1)N1CCNc2ccccc21`, in the data set with Hepatitis B virus [13], the half-maximal effective concentration (EC50) turned out to be 510 nM. Further, the outcome in the data set on Hepatitis B virus [14] and in the data set on Hepatitis B virus [15] was inactive. For the same compound, the CC50 with AML12 was over 100000 nM. Further, the result with Hepatitis B virus [16], in the data set on Hepatitis B virus [17] and in the data set on Hepatitis B virus [18] was Active.

Turning to `O=C(Nc1ccc(F)c(Cl)c1)N1CCN(C(=O)Nc2ccc(F)c(Cl)c2)c2ccccc21`, the concentration for a half-maximal effect (EC50) in the data set on Hepatitis B virus [13] worked out at 1010 nM. For the same compound, the outcome in the data set on Hepatitis B virus [14] and with Hepatitis B virus [15] was inactive. In addition, the CC50 at 48 h in data set [19] is over 12500 nM. The outcome in the data set with Hepatitis B virus [16], in the data set with Hepatitis B virus [17] and with Hepatitis B virus [18] was Active.
